Measurements as given in ChEMBL document CHEMBL3259528, “Exploring 5-nitrofuran derivatives against nosocomial pathogens: synthesis, antimicrobial activity and chemometric analysis” (2014).
Values after ≈ are worked out from the molar mass of the structure shown. Active and inactive are the calls of the source. The calls are words filed in the database; no cut-off is given here.

What was measured:
Staphylococcus aureus [1] = assay: Antimicrobial activity against Staphylococcus aureus ATCC 29213 at 128 uM after 24 to 48 hrs by two-fold broth microdilution method; format: functional, organism-based
Outline: (§1)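 Antibacterial microdilution in CAMH, inoculum 0.5 McFarland diluted in saline/CAMH, 35 °C for 18 h, with further reads at 24 and 48 h. Activity is scored at the maximum tested concentration, 128 µM. Triplicate.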

Candida albicans [2] = assay: Antimicrobial activity against Candida albicans ATCC 537Y at 64 uM after 48 hrs by two-fold broth microdilution method; format: functional, organism-based
Outline: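 Single top concentration of the antifungal microdilution: RPMI 1640, inoculum 0.5 McFarland diluted in saline/RPMI, 35 °C for 48 h. Activity is judged at the highest tested level, 64 µM. Run in triplicate.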

Enterobacter cloacae [3] = assay: Antimicrobial activity against Enterobacter cloacae ATCC 23355 at 128 uM after 24 to 48 hrs by two-fold broth microdilution method; format: functional, organism-based; outline: as §1
Enterococcus faecalis [4] = assay: Antimicrobial activity against Enterococcus faecalis ATCC 29212 at 128 uM after 24 to 48 hrs by two-fold broth microdilution method; format: functional, organism-based; outline: as §1
Serratia marcescens [5] = assay: Antimicrobial activity against Serratia marcescens ATCC 14576 at 128 uM after 24 to 48 hrs by two-fold broth microdilution method; format: functional, organism-based; outline: as §1
Klebsiella pneumoniae [6] = assay: Antimicrobial activity against Klebsiella pneumoniae ATCC 700603 at 128 uM after 24 to 48 hrs by two-fold broth microdilution method; format: functional, organism-based; outline: as §1
Escherichia coli [7] = assay: Antimicrobial activity against Escherichia coli ATCC 25922 at 128 uM after 24 to 48 hrs by two-fold broth microdilution method; format: functional, organism-based; outline: as §1
Enterococcus faecalis [8] = assay: Antimicrobial activity against Enterococcus faecalis ATCC 29212 after 24 to 48 hrs by two-fold broth microdilution method; format: functional
Serratia marcescens [9] = assay: Antimicrobial activity against Serratia marcescens ATCC 14576 after 24 to 48 hrs by two-fold broth microdilution method; format: functional
Escherichia coli [10] = assay: Antimicrobial activity against Escherichia coli ATCC 25922 after 24 to 48 hrs by two-fold broth microdilution method; format: functional
Staphylococcus aureus [11] = assay: Antimicrobial activity against Staphylococcus aureus ATCC 29213 after 24 to 48 hrs by two-fold broth microdilution method; format: functional
Klebsiella pneumoniae [12] = assay: Antimicrobial activity against Klebsiella pneumoniae ATCC 700603 after 24 to 48 hrs by two-fold broth microdilution method; format: functional
Outline: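 Two-fold serial dilutions in cation-adjusted Mueller–Hinton broth per CLSI M100-S2. Stocks in DMSO/CAMH 1:10 v/v. Range 2.0–128 µM. Inoculum set to 0.5 McFarland, then diluted in saline and CAMH. Incubated at 35 °C for 18 h. MIC is the lowest concentration with no visible growth. Plates also read at 24 and 48 h as sterility control. Triplicate.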

Enterobacter cloacae [13] = assay: Antimicrobial activity against Enterobacter cloacae ATCC 23355 after 24 to 48 hrs by two-fold broth microdilution method; format: functional
Staphylococcus aureus [14] = assay: Antimicrobial activity against multidrug-resistant Staphylococcus aureus VISA3 […] by two-fold broth microdilution method; format: functional
Staphylococcus aureus [15] = assay: Antimicrobial activity against Staphylococcus aureus ATCC 29213 after 18 hrs by modified broth microdilution method; format: functional
Outline: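 PGI90, the concentration giving 90% growth inhibition, fitted with an exponential growth curve from at least seven concentrations of the MIC assay. Inhibition % = [(Ac − Ap)/Ac] × 100 from A620 of drug-free control versus drug-treated culture. Checked by a modified broth microdilution (Phase 2).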

Candida albicans [16] = assay: Antimicrobial activity against Candida albicans ATCC 537Y after 48 hrs by two-fold broth microdilution method; format: functional
Outline: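 Two-fold serial dilutions in RPMI 1640 per CLSI M27-A2. Stocks in DMSO/RPMI 1:20 v/v. Test range 1.0–64 µM. Inoculum set to 0.5 McFarland, then diluted in saline and RPMI 1640. Plates held at 35 °C for 48 h. MIC is the lowest concentration giving prominent growth reduction. Run in triplicate.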

Row | SMILES | Activity (Staphylococcus aureus [1]) | Activity (Candida albicans [2]) | Activity (Enterobacter cloacae [3]) | Activity (Enterococcus faecalis [4]) | Activity (Serratia marcescens [5]) | Activity (Klebsiella pneumoniae [6]) | Activity (Escherichia coli [7]) | MIC (Enterococcus faecalis [8]) [µM] | MIC (Serratia marcescens [9]) [µM] | MIC (Escherichia coli [10]) [µM] | MIC (Staphylococcus aureus [11]) [µM] | MIC (Klebsiella pneumoniae [12]) [µM] | MIC90 (Enterococcus faecalis [8]) [µM] | MIC (Staphylococcus aureus [14]) [µM] | log(1/MIC>90) (Staphylococcus aureus [15]) | MIC90 (Serratia marcescens [9]) [µM] | MIC90 (Escherichia coli [10]) [µM] | MIC90 (Staphylococcus aureus [11]) [µM] | MIC90 (Klebsiella pneumoniae [12]) [µM] | MIC90 (Enterobacter cloacae [13]) [µM] | further results
1 | CC(=O)N1N=C(c2ccc(C(C)(C)C)cc2)OC1c1ccc([N+](=O)[O-])o1 (stereo not given) | inactive | inactive | inactive | inactive | inactive | inactive | inactive |  |  |  |  |  |  |  |  |  |  |  |  |  | 
2 | CCCOc1ccc(C2=NN(C(C)=O)C(c3ccc([N+](=O)[O-])o3)O2)cc1 (stereo not given) | inactive | inactive | inactive | inactive | inactive | inactive | inactive |  |  |  |  |  |  |  |  |  |  |  |  |  | 
3 | C[C@H]1COc2c(N3CCN(C)CC3)c(F)cc3c(=O)c(C(=O)O)cn1c23 [LEVOFLOXACIN] |  |  |  |  |  |  |  | < 20 | < 20 | < 20 | < 20 | < 20 |  |  |  |  |  |  |  |  | MIC (Enterobacter cloacae [13]): < 20 µM
4 | CCCc1ccc(C(=O)N/N=C/c2ccc([N+](=O)[O-])o2)cc1 |  |  |  |  |  |  |  | 64 (≈ 19.3 µg/mL) | 64 (≈ 19.3 µg/mL) | 64 (≈ 19.3 µg/mL) | 2 (≈ 0.603 µg/mL) | 64 (≈ 19.3 µg/mL) | 73.2 (≈ 22.1 µg/mL) | 2 (≈ 0.603 µg/mL) | 5.59 | 66.3 (≈ 20 µg/mL) | 69.8 (≈ 21 µg/mL) | 2.56 (≈ 0.771 µg/mL) | 74.8 (≈ 22.5 µg/mL) | 69.8 (≈ 21 µg/mL) | MIC (Candida albicans [16]): 32 µM (≈ 9.64 µg/mL); MIC90 (Candida albicans [16]): 42.1 µM (≈ 12.7 µg/mL)
5 | O=C(N/N=C/c1ccc([N+](=O)[O-])o1)c1ccc(I)cc1 |  | inactive | inactive | inactive | inactive | inactive | inactive |  |  |  | 2 (≈ 0.77 µg/mL) |  |  | 2 (≈ 0.77 µg/mL) | 5.56 |  |  | 2.78 (≈ 1.07 µg/mL) |  |  | 
6 | CCCOc1ccc(C(=O)N/N=C/c2ccc([N+](=O)[O-])o2)cc1 |  |  |  |  |  |  |  | 64 (≈ 20.3 µg/mL) | 64 (≈ 20.3 µg/mL) | 64 (≈ 20.3 µg/mL) | 2 (≈ 0.635 µg/mL) | 64 (≈ 20.3 µg/mL) | 73.5 (≈ 23.3 µg/mL) | 4 (≈ 1.27 µg/mL) | 5.61 | 66.7 (≈ 21.2 µg/mL) | 65.8 (≈ 20.9 µg/mL) | 2.47 (≈ 0.784 µg/mL) | 71.5 (≈ 22.7 µg/mL) | 69.8 (≈ 22.2 µg/mL) | MIC (Candida albicans [16]): 32 µM (≈ 10.2 µg/mL); MIC90 (Candida albicans [16]): 40.8 µM (≈ 12.9 µg/mL)
